Measured values as given in ChEMBL document CHEMBL1125744, “Preparation, characterization, and anticancer activity of a series of cis-PtCl2 complexes linked to anthraquinone intercalators” (1991).

What was measured:
Assay type in all cases: functional
[1] = system: P388; experiment: In vitro inhibition of P388 murine leukemia cell (R/ADR) growth; conditions: Mus musculus; for EC50: read-out: ED50 (the source's name)
In short: (§1)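 P388 murine leukemia cells (S/ADR) or multidrug-resistant P388/ADR subline (R/ADR), kept exponential in suspension in RPMI 1640 + 10% heat-inactivated FCS, 10 μM 2-mercaptoethanol, penicillin/streptomycin; seeded 10⁵ cells/mL, exposed to graded concentrations for 4 days. Density counted daily by Coulter counter; growth rate from linear regression of log density vs time, expressed as % of control; ED50 read from dose-effect curves.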

[2] = system: P388; experiment: In vitro inhibition of P388 murine leukemia cell (S/ADR) growth; conditions: Mus musculus; for EC50: read-out: ED50 (the source's name); in short: as §1
[3] = species: Mus musculus; experiment: Lethal dose against DBA/2 mice was determined.
[4] = T/C ratio with the optimal dose mg/Kg in parenthesis.
[5] = T/C ratio of the compound

EC50 [1] [µM] | EC50 [2] [µM] | Compound | ED50 [1] [µM] | ED50 [2] [µM] | also measured
> 10 | 10 | NCCCOc1cccc2c1C(=O)c1ccccc1C2=O |  |  | 
45 | 20 | NCCCNc1cccc2c1C(=O)c1ccccc1C2=O |  |  | 
 |  | Pt(en)Cl2 | 20 | 6 | 
 |  | [[2-[[3-(Anthraquinon-1-ylamino)propyl]amino]ethyl](2-hydroxyethyl)-amine-N,N']dichloroplatinum | > 60 | > 30 | 
> 10 | 20 | O=C1c2ccccc2C(=O)c2c(NCCCNCCNCCO)cccc21 |  |  | 
 |  | cis-Bis[[3-(anthraquinon-1-ylamino)butyl]amide]dichloroplatinum | > 60 | 8 | 
 |  | cis-Bis[[3-(anthraquinon-1-ylamino)butyl]amide]diiodoplatinum | > 60 | 40 | 
> 60 | 0.2 | NCCNCCOCCOc1cccc2c1C(=O)c1ccccc1C2=O |  |  | 
 |  | [[2-[[3-(Anthraquinon-1-ylamino)propyl]amino]ethyl]-amine-N,N']dichloroplatinum | > 60 | 0.45 | T/C [4]: 130; LD50 [3]: > 28 mg/kg
 |  | cis-Bis[[3-(anthraquinon-1-ylamino)dodecyl]amide]dichloroplatinum | > 60 | 60 | 
 |  | cis-Bis[[3-(anthraquinon-1-ylamino)hexyl]amide]diiodoplatinum | > 60 | > 60 | 
 |  | CISPLATIN | 1.4 | 0.19 | T/C [5]: 134; LD50 [3]: 6.6 mg/kg
 |  | cis-Bis[[3-(anthraquinon-1-yloxy)propyl]amide]dichloroplatinum | > 10 | > 10 | 
 |  | cis-Bis[[3-(anthraquinon-1-ylamino)propyl]amide]diiodoplatinum | > 60 | 40 | 
8 | 4.5 | NCCNCCNc1cccc2c1C(=O)c1ccccc1C2=O |  |  | 
 |  | [[2-[[3-(Anthraquinon-1-yloxy)propyl]amino]ethyl]-amine-N,N']dichloroplatinum | 12 | 0.45 | T/C [4]: 120; LD50 [3]: > 28 mg/kg
 |  | [[2-[[6-(Anthraquinon-1-ylamino)hexyl]amino]ethyl]-amine-N,N']dichloroplatinum | > 60 | 45 | 
 |  | [[2-[[2-(Anthraquinon-1-ylamino)ethyl]amino]ethyl]-amine-N,N']dichloroplatinum | > 60 | 0.2 | T/C [4]: 126; LD50 [3]: > 28 mg/kg
 |  | cis-Bis[[3-(anthraquinon-1-ylamino)hexyl]amide]dichloroplatinum | > 60 | > 60 | 
 |  | cis-Bis[[3-(anthraquinon-1-ylamino)dodecyl]amide]diiodoplatinum | > 60 | 60 | 
20 | 60 | NCCCCCCCCCCCCNc1cccc2c1C(=O)c1ccccc1C2=O |  |  | 
 |  | cis-Bis[[3-(anthraquinon-1-yloxy)propyl]amide]diiodoplatinum | > 10 | > 10 | 
 |  | [[2-[[2-(Anthraquinon-1-ylamino)ethyl]amino]ethyl]-amine-N,N']diiodoplatinum | 12 | 4.5 | 
8 | 4.5 | NCCNCCCNc1cccc2c1C(=O)c1ccccc1C2=O |  |  | 
60 | 6 | NCCNCCCOc1cccc2c1C(=O)c1ccccc1C2=O |  |  | 

Compound | EC50 [1] [µM] | EC50 [2] [µM] | ED50 [1] [µM] | ED50 [2] [µM] | also measured
NCCCCCCNc1cccc2c1C(=O)c1ccccc1C2=O | 45 | 45 |  |  | LD50 [3]: 133 mg/kg
NCCNCCCCCCNc1cccc2c1C(=O)c1ccccc1C2=O | 8 | 4.5 |  |  | LD50 [3]: 200 mg/kg
NCCCCNc1cccc2c1C(=O)c1ccccc1C2=O | 50 | 40 |  |  | LD50 [3]: 200 mg/kg
